Source: PubChem BioAssay
In the library only some 3.7% were active in any assay of this set; here they are far more common.
KCNQ1 block: human KCNQ1 channel inhibition. P51787. CHO-K1 KCNQ1, FluxOR thallium flux fluorescence; active compounds read high. B-score at 10 µM. 310,000 tested, 1.3% active. AID 2642;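 active means compounds whose thallium flux B-score, printed positive for inhibition, exceeds three library SD while starting fluorescence stays within three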;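 further: channel opened by potassium depolarization with thallium stimulus after 20 min compound exposure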
Target sequence (P51787 whole entry, looked up): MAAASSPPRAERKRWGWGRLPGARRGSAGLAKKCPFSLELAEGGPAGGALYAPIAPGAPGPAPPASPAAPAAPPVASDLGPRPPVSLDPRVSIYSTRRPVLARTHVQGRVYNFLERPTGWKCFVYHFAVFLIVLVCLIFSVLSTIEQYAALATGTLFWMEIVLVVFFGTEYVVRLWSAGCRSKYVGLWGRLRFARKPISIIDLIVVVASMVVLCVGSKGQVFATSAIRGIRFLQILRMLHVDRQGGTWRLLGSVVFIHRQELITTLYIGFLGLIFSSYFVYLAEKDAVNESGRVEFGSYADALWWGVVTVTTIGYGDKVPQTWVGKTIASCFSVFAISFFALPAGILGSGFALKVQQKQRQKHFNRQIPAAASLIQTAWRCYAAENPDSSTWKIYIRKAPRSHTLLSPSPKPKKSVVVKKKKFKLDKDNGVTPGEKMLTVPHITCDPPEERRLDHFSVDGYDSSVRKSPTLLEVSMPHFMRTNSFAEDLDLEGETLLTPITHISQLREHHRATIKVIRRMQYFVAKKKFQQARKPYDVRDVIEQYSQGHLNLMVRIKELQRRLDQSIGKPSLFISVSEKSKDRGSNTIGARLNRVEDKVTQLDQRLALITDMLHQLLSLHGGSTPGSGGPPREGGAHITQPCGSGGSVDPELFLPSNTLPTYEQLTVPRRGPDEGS
Kir21 inh: blocks the mouse Kir2.1 inward-rectifier potassium channel. P35561. AID 1672. 310,000 tested, 0.85% active. B-score at 10 µM. HEK293-Kir2.1, FluxOR thallium flux fluorescence; active compounds read low;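 active means fluorescence ratio B-score at or below minus 3 SD of library scores, with starting-brightness B-score within 2 SD, cut at about -4.2 in these data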;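 further: channel flux triggered by added potassium and thallium sulfate stimulus; B-score of peak minus minimum fluorescence over baseline after thallium stimulus; more negative B-score means stronger Kir2.1 block with less thallium influx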
KCNK3 block: human KCNK3 channel inhibition, primary screen; O14649; CHO-KCNK3 thallium flux, FluxOR fluorescence; active compounds read low; B-score at 10 µM; 340,000 tested, 0.84% active; AID 602410;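 active means B-score under library mean minus 4 SD, starting fluorescence ratio at most library mean plus 5 SD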;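 further: more negative B-score means stronger inhibition of thallium flux through KCNK3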
KCNK9 inh: blocks the human KCNK9 two-pore domain potassium channel; Q9NPC2; HEK293 KCNK9, FluxOR thallium flux fluorescence; active compounds read low; B-score at 10 µM; 310,000 tested, 1.2% active;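 active means ratio B-score over 3 SD below the library mean, with starting fluorescence within 5 SD of its mean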;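 further: negative B-score means less thallium flux so channel inhibition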
hERG rescue: shields human hERG channel from block by proarrhythmic agents; 310,000 tested, 0.51% active; AID 1511; activation (rescue from dofetilide block), less the hit threshold, % at 10 µM; CHO-hERG, FluxOR thallium flux, dofetilide IC70 present;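 active means activation above the mean of controls blocked by dofetilide plus 5 SD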;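 further: thallium influx through hERG after potassium depolarization seen as dye fluorescence rise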
KCNQ1 act: potentiators or activators of human KCNQ1 potassium channel; B-score at 10 µM; P51787; CHO-K1 KCNQ1, thallium flux FluxOR fluorescence; active compounds read high; 310,000 tested, 0.35% active;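 active means fluorescence ratio B-score, a plate-corrected score, at least three library SD, with initial intensity B-score within 5 SD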
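Assay system: stable KCNQ1 CHO-K1 line; medium: assay buffer, equal DMSO in all wells; timing: 90 min dye loading and 20 min compound exposure, both at room temperature; technique: kinetic FluxOR thallium fluorescence, 10-s 1-Hz baseline, 110-s post-stimulus read; read-out basis: B score of baseline-normalized fluorescence ratio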
KCNK9 inh conf: human KCNK9 inhibitor confirmation | shares compounds with KCNK9 inh | HEK293 KCNK9 cells, FluxOR thallium flux fluorescence | inhibition, % at 10 µM | 4,900 tested, 43% active | AID 492992;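 active means thallium signal inhibited by more than 5 SD of the compound-free buffer control wells, on both duplicate plates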;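 further: 0% = assay buffer control wells without compound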
Kir21 sel: selectivity of KCNK9 modulators against mouse Kir2.1; Kir2.1 cells, FluxOR thallium flux fluorescence; inhibition, % at 10 µM; AID 492993; 4,900 tested, 4% active; shares compounds with KCNK9 inh;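 active means thallium signal drop more than 5 SD beyond the mean of the no-compound control wells, seen in both duplicate plates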;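 further: signal is fluorescence rise after thallium addition divided by baseline fluorescence; plate controls were assay buffer only for no effect and full block by chlorpromazine control for full effect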
HEK293 Tl ctr: second check of KCNK9 modulator effects in non-induced HEK293 cells. 4,900 tested, 40% active. inhibition, % at 10 µM. FluxOR thallium flux. shares compounds with KCNK9 inh. AID 492997;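 active means thallium signal drop beyond 5 SD of the untreated control mean, on both duplicate plates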;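 further: plate controls were buffer only IC0 wells for no effect and SID17386958 at its maximal inhibitory level for full effect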
* hit, by the source's call; i = inactive; x = no result shown.

SMILES | KCNQ1 block | Kir21 inh | KCNK3 block | KCNK9 inh | hERG rescue | KCNQ1 act | KCNK9 inh conf | Kir21 sel | HEK293 Tl ctr
CCOC(=O)C1=C(C)N(C)C(C)=C(C(=O)OCC)C1c1ccc(Cl)cc1 | i | -1.2 | i | i | -11 | i | x | x | x
O=c1c(/C=N/OCc2ccc(Cl)cc2Cl)c[nH]n1-c1cccc(Cl)n1 | 7* | 0.23 | i | i | -3 | i | i | i | i
Nc1ncnc2c1ncn2[C@@H]1O[C@H](CNC(=O)[C@@H]2CCN2)[C@@H](O)[C@H]1O | x | x | i | x | x | x | x | x | x
CCOc1cc(CNc2ncn[nH]2)ccc1OCC(=O)NC(C)(C)C | i | 0.25 | i | i | -6 | i | x | x | x
CCc1nnc(NC(=O)c2ccc(-c3ccc([N+](=O)[O-])cc3Cl)o2)s1 | i | 0.62 | i | i | -3 | i | x | x | x
CC(C)(O)C#Cc1ccc(CN2CCCC(CNC(=O)c3ccco3)C2)cc1 (stereo not given) | i | -1.5 | i | i | -7 | i | x | x | x
COc1ccc(CC(=O)Nc2cccc(/C(C)=N/NC(=O)C3(C)CC3(Br)Br)c2)cc1 (stereo not given) | i | -0.24 | i | i | -14 | i | x | x | x
C/C(=C\c1ccccc1)C(=O)NCc1ccco1 | i | -0.34 | i | i | -10 | i | x | x | x
CSc1nc(-c2cccs2)c(C#N)c(=O)[nH]1 | i | 0.67 | i | i | -6 | i | x | x | x
O=C(Nc1ccccc1N1CCCCC1)c1ccc(F)cc1 | i | -0.01 | i | i | -3 | i | x | x | x
CC(=O)Oc1ccc2nc(/C=C/c3ccccc3)oc(=O)c2c1 | i | -1.5 | i | i | -8 | i | x | x | x
COc1ccc(C(=O)NCCCN=C2NS(=O)(=O)c3ccccc32)cc1 | i | 0.28 | i | i | -5 | i | x | x | x
CCCNC(=O)OC[C@H]1O[C@H](CCO/N=C/[C@@H](OC)[C@H](C)/C=C/CC(=O)OC)C=C[C@@H]1Oc1ccc(OC)cc1 | i | -0.82 | x | i | -4 | i | i | i | i
O=c1c2ccccc2[nH]c(=S)n1-c1cccc(S(=O)(=O)N2CCCC2)c1 | i | 0.17 | i | i | -18 | i | x | x | x
CCOC(=O)C1(CCc2ccccc2)CCN(Cc2cccc3nccnc23)CC1 | i | -0.07 | i | i | -2 | i | i | i | 23%*
O=C(Nc1ccccc1)Nc1cccc(C(F)(F)F)c1 | i | 0.38 | i | i | -7 | i | x | x | x
COc1ccc(-c2nc3n(n2)C(c2ccccc2Cl)C(C(N)=O)=C(C)N3)cc1 (stereo not given) | i | 1.5 | i | i | -13 | i | x | x | x
COCCOC(=O)C1=C(C)NC(=O)NC1c1cn(-c2ccccc2)nc1-c1cccs1 (stereo not given) | i | -2.9 | i | i | -13 | i | x | x | x
C=C(C)Cn1c(CCNC(=O)CC)nc2ccccc21 | i | -1.1 | i | i | -13 | i | x | x | x
CCOc1ccc(NC(=S)N(CCN2CCOCC2)Cc2cc3cc4c(cc3[nH]c2=O)OCO4)cc1 | i | 1.4 | i | i | -11 | i | x | x | x
CCOC(=O)CSc1c(-c2ccc(Cl)cc2)[nH]c2ccccc12 | i | -0.53 | i | i | -7 | i | x | x | x
CCC(OC(=O)c1cc2sccc2n1C)C(=O)NCc1ccco1 (stereo not given) | i | 2.9 | i | i | 1 | i | x | x | x
Cc1nc(C(=O)N2CCCC(N3CCN(c4ccccc4C)CC3)C2)cs1 (stereo not given) | i | 0.41 | i | i | -10 | i | i | i | i
COC(=O)c1cn(CCOc2ccccc2F)c2ccccc12 | i | -0.58 | i | -11* | -15 | i | 45%* | i | 44%*
COc1ccc2cc(C(=O)C3CCCN(C(=O)c4cnn(C(C)C)c4)C3)ccc2c1 (stereo not given) | i | -0.95 | i | i | -9 | i | i | i | i
SMILES | KCNQ1 block | Kir21 inh | KCNK3 block | KCNK9 inh | hERG rescue | KCNQ1 act | KCNK9 inh conf | Kir21 sel | HEK293 Tl ctr
O=C(NCCc1ccccc1Cl)C1CCC(=O)N(C2CCCCCC2)C1 (stereo not given) | i | -1.3 | i | i | -7 | i | x | x | x
CCc1ccc(OCCNC(=O)c2ccccc2SCc2ccccc2)cc1 | 7* | 1.3 | i | i | -7 | i | i | i | 37%*
CC(OC(=O)C1CCN(c2ccc(C(F)(F)F)cn2)CC1)C(=O)NC1CCCCC1C (stereo not given) | x | x | i | x | x | x | x | x | x
COC(=O)CCCC(=O)N1CCCC(C(=O)c2ccc(OC)cc2C)C1 (stereo not given) | i | -0.48 | i | i | 0 | i | i | i | i
C/C(=N\NC(=O)c1ccccc1[N+](=O)[O-])c1ccc(Br)s1 | i | 0.45 | i | i | -12 | i | x | x | x
Cc1nc(N2CCC(C)CC2)c2nnn(Cc3ccccc3)c2n1 | i | -0.03 | i | i | -5 | i | i | i | i
CCOC(=O)C(NC(=O)c1ccc(OC)cc1)(N1CCCC1=O)C(F)(F)F (stereo not given) | i | -0.03 | i | i | -10 | i | x | x | x
O=C(OCC(=O)N1CCc2ccccc21)c1c2c(nc3ccccc13)CCCCC2 | i | -0.09 | i | -13* | -3 | i | 52%* | i | 34%*
CC(C)(C)c1ccc(C(=O)OCC(=O)N2CCC(c3ccccc3)=N2)cc1 | x | x | i | x | x | x | x | x | x
COC(=O)[C@]1(C)CCC[C@@]2(C)C3CC[C@@]4(C)C[C@]3(CCC21)CC(=O)N4C (stereo not given in full) | x | x | i | x | x | x | x | x | x
Cc1ccccc1Nc1nnc(SCc2cc([N+](=O)[O-])cc3c2OCOC3)s1 | i | -2.3 | i | -8.9* | -8 | i | i | i | i
CCCCCCCCCCn1c2c(c(=N)c3c1CCC3)CCC2 | 6* | -8.6* | i | -18* | 58* | i | 63%* | 86%* | 26%*
Cc1ccc(NC(=O)C2CCN(S(C)(=O)=O)CC2)cc1Cl | i | 0.38 | i | i | -7 | i | x | x | x
NC(=O)CSc1nc2c(c(=O)n1-c1ccccc1)C1(CCCCC1)Cc1ccccc1-2 | i | 0.95 | i | i | -3 | i | x | x | x
O=C(N/N=C/c1ccc2c(c1)OCO2)C(O)c1ccccc1 (stereo not given) | i | -0.58 | i | i | -5 | i | x | x | x
O=C(c1cccc(S(=O)(=O)N2CCc3ccccc32)c1)N1CCN(c2ccccn2)CC1 | i | -0.08 | i | -10* | -24 | i | 36%* | i | i
